Test results from ChEMBL document CHEMBL4049458, “Structure-Based Optimization of Thiophene[3,2-d]pyrimidine Derivatives as Potent HIV-1 Non-nucleoside Reverse Transcriptase Inhibitors with Improved Potency against Resistance-Associated Variants” (J Med Chem, 2017).

Assays:
[1] = Selectivity index, ratio of CC50 for human MT4 cells to EC50 for reverse transcriptase L100I mutant in human MT4 cells infected HIV1 3B; conditions: MT4 cells
[2] = Selectivity index, ratio of CC50 for human MT4 cells to EC50 for reverse transcriptase K103N mutant in human MT4 cells infected HIV1 3B; conditions: MT4 cells
[3] = Selectivity index, ratio of CC50 for human MT4 cells to EC50 for reverse transcriptase Y181C mutant in human MT4 cells infected HIV1 3B; conditions: MT4 cells
[4] = Selectivity index, ratio of CC50 for human MT4 cells to EC50 for reverse transcriptase Y188L mutant in human MT4 cells infected HIV1 3B; conditions: MT4 cells
[5] = Selectivity index, ratio of CC50 for human MT4 cells to EC50 for reverse transcriptase E138K mutant in human MT4 cells infected HIV1 3B; conditions: MT4 cells
[6] = Selectivity index, ratio of CC50 for human MT4 cells to EC50 for reverse transcriptase F227L/V106A double mutant in human MT4 cells infected HIV1 3B; conditions: MT4 cells
[7] = Selectivity index, ratio of CC50 for human MT4 cells to EC50 for HIV1 RES056 reverse transcriptase K103N/Y181C double mutant infected in human MT4 cells; conditions: MT4 cells
[8] = Fold resistance, ratio of EC50 for reverse transcriptase L100I mutant in human MT4 cells infected HIV1 3B to EC50 for wild type HIV1 3B harboring reverse transcriptase infected in human MT4 cells; format: functional
In short: (§1)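 MT-4 cells at 6 × 10^5 cells/mL were infected with WT HIV-1 IIIB or RT-mutant strains at 100−300 CCID50, with 5-fold serial compound dilutions in triplicate wells. After 5 days, viability was read by MTT reduction at 540 and 690 nm, using the median OD of three wells. […] Fold resistance is mutant EC50 divided by WT EC50.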

[9] = Fold resistance, ratio of EC50 for reverse transcriptase K103N/Y181C double mutant in human MT4 cells infected HIV1 RES056 to EC50 for wild type HIV1 3B harboring reverse transcriptase infected in human MT4 cells; format: functional; in short: as §1
[10] = test system: Human immunodeficiency virus 1; assay: Antiviral activity against wild type HIV1 3B harboring reverse transcriptase infected in human MT4 cells assessed as protection against virus induced cytotoxicity after 5 days by MTT assay; format: functional, cell-based; conditions: Human immunodeficiency virus 1, 3B, MT4, 120 h
[11] = test system: Human immunodeficiency virus 2; assay: Antiviral activity against HIV2 ROD harboring reverse transcriptase infected in human MT4 cells assessed as protection against virus induced cytotoxicity after 5 days by MTT assay; format: functional, cell-based; conditions: Human immunodeficiency virus 2, ISOLATE ROD, MT4, 120 h
[12] = Cytotoxicity against human MT4 cells assessed as cell viability after 5 days by MTT assay; format: cell-based
[13] = Selectivity index, ratio of CC50 for human MT4 cells to EC50 for wild type HIV1 3B harboring reverse transcriptase infected in human MT4 cells; conditions: MT4 cells
[14] = Fold resistance, ratio of EC50 for reverse transcriptase K103N mutant in human MT4 cells infected HIV1 3B to EC50 for wild type HIV1 3B harboring reverse transcriptase infected in human MT4 cells; format: functional; in short: as §1
[15] = Fold resistance, ratio of EC50 for reverse transcriptase E138K mutant in human MT4 cells infected HIV1 3B to EC50 for wild type HIV1 3B harboring reverse transcriptase infected in human MT4 cells; format: functional; in short: as §1
[16] = Fold resistance, ratio of EC50 for reverse transcriptase Y181C mutant in human MT4 cells infected HIV1 3B to EC50 for wild type HIV1 3B harboring reverse transcriptase infected in human MT4 cells; format: functional; in short: as §1
[17] = Fold resistance, ratio of EC50 for reverse transcriptase Y188L mutant in human MT4 cells infected HIV1 3B to EC50 for wild type HIV1 3B harboring reverse transcriptase infected in human MT4 cells; format: functional; in short: as §1
[18] = Fold resistance, ratio of EC50 for reverse transcriptase F227L/V106A double mutant in human MT4 cells infected HIV1 3B to EC50 for wild type HIV1 3B harboring reverse transcriptase infected in human MT4 cells; format: functional; in short: as §1

Compound: Cc1cc(C#N)cc(C)c1Oc1nc(NC2CCN(Cc3ccc(S(N)(=O)=O)cc3)CC2)nc2ccsc12
- selectivity ratio [1]: > 67400
- selectivity ratio [2]: > 78100
- selectivity ratio [3]: > 70000
- selectivity ratio [4]: > 75800
- selectivity ratio [5]: > 78100
- selectivity ratio [6]: > 53500
- selectivity ratio [7]: > 7350
- Ratio EC50 [8]: 2.4
- Ratio EC50 [9]: 21

Compound: Cc1cc(/C=C/C#N)cc(C)c1Oc1nc(NC2CCN(Cc3cccnc3)CC2)nc2ccsc12
- EC50 [10]: 0.00322 µM
- EC50 [11]: > 3.86 µM
- CC50 at 120 h [12]: 3.86 µM
- selectivity ratio [13]: 1200
- selectivity ratio [1]: 866
- selectivity ratio [2]: 872
- selectivity ratio [3]: 637
- selectivity ratio [4]: 358
- selectivity ratio [5]: 587
- selectivity ratio [6]: 664
- selectivity ratio [7]: 308
- Ratio EC50 [9]: 3.4 - 6

Compound: Cc1cc(C#N)cc(C)c1Oc1nc(NC2CCN(Cc3ccc(S(N)(=O)=O)cc3)CC2F)nc2ccsc12 (centres undefined)
- EC50 [10]: 0.00569 µM
- EC50 [11]: > 5.15 µM
- CC50 at 120 h [12]: 5.15 µM
- selectivity ratio [13]: 906
- selectivity ratio [1]: 576
- selectivity ratio [2]: 653
- selectivity ratio [3]: 171
- selectivity ratio [4]: 370
- selectivity ratio [5]: 296
- selectivity ratio [6]: 590
- selectivity ratio [7]: 138
- Ratio EC50 [14]: 1.4 - 6.5
- Ratio EC50 [15]: 1.4 - 6.5
- Ratio EC50 [8]: 1.4 - 6.5
- Ratio EC50 [9]: 1.4 - 6.5
- Ratio EC50 [16]: 1.4 - 6.5
- Ratio EC50 [17]: 1.4 - 6.5
- Ratio EC50 [18]: 1.4 - 6.5
